# Data as given in ChEMBL document CHEMBL1629700, “Assessment of oritavancin serum protein binding across species” (Antimicrob Agents Chemother, 2010).
# Columns and labels:
# Staphylococcus aureus [1] = assay: Antibacterial activity against Staphylococcus aureus ATCC 29213 grown in CAMHB medium by broth microdilution method in presence of 50 ug/ml CaCl2 and 95% dog serum ultrafiltrate; assay type: functional
# Outline: (§1)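 Broth microdilution MIC run in a matrix of 95% pooled serum, or 95% ultrafiltrate of that serum (50 kDa cutoff, albumin excluded), plus 5% CAMHB. Arithmetic dilutions ran from 20 to 0.3 μg/ml in CAMHB with 50 μg/ml CaCl2. Means came from 8 replicates (mouse 4 to 8). Beagle dog serum was used for dog.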
# Staphylococcus aureus [2] = assay: Ratio of MIC for Staphylococcus aureus ATCC 29213 grown in CAMHB medium in presence of 95% human serum to MIC for Staphylococcus aureus ATCC 29213 in presence of 95% human serum ultrafiltrate; assay type: functional
# Outline: (§2)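 The fold increase is the mean arithmetic broth microdilution MIC in 95% serum (plus 5% CAMHB) divided by the mean MIC in 95% serum ultrafiltrate (plus 5% CAMHB). The ultrafiltrate was prepared with a 50 kDa cutoff that excludes albumin. Replicates were 8 per condition, or 4 to 8 for mouse. The same data give % bound = (1 − MIC ultrafiltrate/MIC serum) × 100.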
# [3] = (§3) Protein binding in mouse serum by broth microdilution method; assay type: ADME, cell-free; conditions: read-out: PB (converted)
# Outline: (§4)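 Pooled serum (dog: beagle) and its ultrafiltrate (50 kDa cutoff, excludes albumin) were used. Broth microdilution MICs against S. aureus ATCC 29213 were read with arithmetic drug dilutions, made in CAMHB with 0.002% polysorbate-80, in 95% serum or 95% ultrafiltrate plus 5% CAMHB. % bound = (1 − mean MIC ultrafiltrate/mean MIC serum) × 100. Human, rat and dog used 8 replicates; mouse used 4–8.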
# [4] = Protein binding in rat serum by broth microdilution method; assay type: ADME, cell-free; conditions: read-out: PB (converted); outline: as §4
# Staphylococcus aureus [5] = assay: Antibacterial activity against Staphylococcus aureus ATCC 29213 grown in CAMHB medium by broth microdilution method in presence of 50 ug/ml CaCl2 and 95% human serum; assay type: functional; outline: as §1
# Staphylococcus aureus [6] = assay: Antibacterial activity against Staphylococcus aureus ATCC 29213 grown in CAMHB medium by broth microdilution method in presence of 50 ug/ml CaCl2; assay type: functional
# Outline: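 Broth microdilution per CLSI M7-A8 in cation-adjusted Mueller-Hinton broth with 50 μg/ml CaCl2. Arithmetic dilution steps of 5 μg/ml from 20 to 10 μg/ml, 1 μg/ml from 10 to 2, 0.5 μg/ml from 2 to 1, and 0.1 μg/ml from 1 to 0.3 μg/ml. Mean of 8 replicates.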
# Staphylococcus aureus [7] = assay: Antibacterial activity against Staphylococcus aureus ATCC 29213 grown in CAMHB medium by broth microdilution method in presence of 50 ug/ml CaCl2 and 95% mouse serum; assay type: functional; outline: as §1
# Staphylococcus aureus [8] = assay: Antibacterial activity against Staphylococcus aureus ATCC 29213 grown in CAMHB medium by broth microdilution method in presence of 50 ug/ml CaCl2 and 95% rat serum; assay type: functional; outline: as §1
# [9] = Protein binding in dog serum by broth microdilution method; assay type: ADME, cell-free, Canis lupus familiaris; conditions: read-out: PB (converted); outline: as §4
# Staphylococcus aureus [10] = assay: Ratio of MIC for Staphylococcus aureus ATCC 29213 grown in CAMHB medium in presence of 95% rat serum to MIC for Staphylococcus aureus ATCC 29213 in presence of 95% rat serum ultrafiltrate; assay type: functional; outline: as §2
# Staphylococcus aureus [11] = assay: Antibacterial activity against Staphylococcus aureus ATCC 29213 grown in CAMHB medium by broth microdilution method in presence of 50 ug/ml CaCl2 and 95% dog serum; assay type: functional; outline: as §1
# Staphylococcus aureus [12] = assay: Antibacterial activity against Staphylococcus aureus ATCC 29213 grown in CAMHB medium by broth microdilution method in presence of 50 ug/ml CaCl2 and 95% rat serum ultrafiltrate; assay type: functional; outline: as §1
# Staphylococcus aureus [13] = assay: Ratio of MIC for Staphylococcus aureus ATCC 29213 grown in CAMHB medium in presence of 95% mouse serum to MIC for Staphylococcus aureus ATCC 29213 in presence of 95% mouse serum ultrafiltrate; assay type: functional; outline: as §2
# Staphylococcus aureus [14] = assay: Ratio of MIC for Staphylococcus aureus ATCC 29213 grown in CAMHB medium in presence of 95% dog serum to MIC for Staphylococcus aureus ATCC 29213 in presence of 95% dog serum ultrafiltrate; assay type: functional; outline: as §2
# [15] = Protein binding in human serum by broth microdilution method; assay type: ADME, cell-free; conditions: read-out: PB (converted); outline: as §4
# Staphylococcus aureus [16] = assay: Antibacterial activity against Staphylococcus aureus ATCC 29213 grown in CAMHB medium by broth microdilution method in presence of 50 ug/ml CaCl2 and 95% mouse serum ultrafiltrate; assay type: functional; outline: as §1
# Staphylococcus aureus [17] = assay: Antibacterial activity against Staphylococcus aureus ATCC 29213 grown in CAMHB medium by broth microdilution method in presence of 50 ug/ml CaCl2 and 95% human serum ultrafiltrate; assay type: functional; outline: as §1
# Albumin = Albumin (Homo sapiens, UniProt P02768); assay: Binding affinity to human serum albumin at 0.2 ug/ml; assay type: ADME
# Staphylococcus aureus [18] = assay: Antibacterial activity against Staphylococcus aureus ATCC 29213 grown in CAMHB medium by broth microdilution method in presence of 0.002% polysorbate 80 and 95% rat serum ultrafiltrate; assay type: functional
# Outline: (§5)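 Broth microdilution with arithmetic drug dilutions prepared in CAMHB containing 0.002% polysorbate-80. Test medium was 95% pooled serum or 95% serum ultrafiltrate plus 5% CAMHB. Ultrafiltrate was made on 50 kDa cutoff ultrafilters, which exclude albumin. Means came from 8 replicates for human, rat and dog, and from 4 to 8 replicates for mouse.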
# Staphylococcus aureus [19] = assay: Antibacterial activity against Staphylococcus aureus ATCC 29213 grown in CAMHB medium by broth microdilution method in presence of 0.002% polysorbate 80 and 95% rat serum; assay type: functional; outline: as §5
# Staphylococcus aureus [20] = assay: Antibacterial activity against Staphylococcus aureus ATCC 29213 grown in CAMHB medium by broth microdilution method in presence of 0.002% polysorbate 80 and 95% mouse serum ultrafiltrate; assay type: functional; outline: as §5
# [21] = Plasma protein binding in human at 1 to 91 ug/ml by DCC adsorption method; assay type: ADME, cell-free; conditions: read-out: PB (converted)
# Staphylococcus aureus [22] = assay: Antibacterial activity against Staphylococcus aureus ATCC 29213 grown in CAMHB medium by broth microdilution method in presence of 0.002% polysorbate 80 and 95% mouse serum; assay type: functional; outline: as §5
# Staphylococcus aureus [23] = assay: Antibacterial activity against Staphylococcus aureus ATCC 29213 grown in CAMHB medium by broth microdilution method in presence of 0.002% polysorbate 80; assay type: functional
# Outline: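 Broth microdilution per CLSI M7-A8 in cation-adjusted Mueller-Hinton broth with 0.002% polysorbate-80. Arithmetic dilution steps of 0.5 μg/ml from 3 to 1 μg/ml, 0.1 μg/ml from 1 to 0.3, 0.05 μg/ml from 0.3 to 0.1, and 0.01 μg/ml from 0.1 to 0.04 μg/ml. Mean of 8 replicates.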
# Staphylococcus aureus [24] = assay: Antibacterial activity against Staphylococcus aureus ATCC 29213 grown in CAMHB medium by broth microdilution method in presence of 0.002% polysorbate 80 and 95% dog serum; assay type: functional; outline: as §5
# [25] = Plasma protein binding in rat; assay type: ADME, cell-free; conditions: read-out: PPB
# Staphylococcus aureus [26] = assay: Antibacterial activity against Staphylococcus aureus ATCC 29213 grown in CAMHB medium by broth microdilution method in presence of 0.002% polysorbate 80 and 95% dog serum ultrafiltrate; assay type: functional; outline: as §5
# Staphylococcus aureus [27] = assay: Antibacterial activity against Staphylococcus aureus ATCC 29213 grown in CAMHB medium by broth microdilution method in presence of 0.002% polysorbate 80 and 95% human serum ultrafiltrate; assay type: functional; outline: as §5
# [28] = Plasma protein binding in human by broth microdilution method; assay type: ADME, cell-free; conditions: read-out: PPB (converted)
# Staphylococcus aureus [29] = assay: Antibacterial activity against Staphylococcus aureus ATCC 29213 grown in CAMHB medium by broth microdilution method in presence of 0.002% polysorbate 80 and 95% human serum; assay type: functional; outline: as §5
# Staphylococcus aureus [30] = assay: Antibacterial activity against Staphylococcus aureus ATCC 29213 grown in CAMHB medium by broth microdilution method; assay type: functional
# Outline: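 MIC determined by broth microdilution under CLSI M7-A8 conditions in cation-adjusted Mueller-Hinton broth, using arithmetic drug dilution steps.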
# Staphylococcus aureus [31] = assay: Antibacterial activity against Staphylococcus aureus ATCC 29213 grown in CAMHB medium by broth microdilution method in presence of 95% dog serum ultrafiltrate; assay type: functional
# Outline: (§6)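 Broth microdilution MIC run in a matrix of 95% pooled serum, or 95% serum ultrafiltrate (50 kDa cutoff filter, albumin excluded), plus 5% CAMHB. Drug dilution steps were arithmetic and prepared in CAMHB. Means came from 8 replicates per condition (mouse 4 to 8). Dog serum came from beagles.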
# Serum = assay: as §3; assay type: ADME, cell-free; outline: as §4
# Staphylococcus aureus [32] = assay: Antibacterial activity against Staphylococcus aureus ATCC 29213 grown in CAMHB medium by broth microdilution method in presence of 95% human serum ultrafiltrate; assay type: functional; outline: as §6
# Staphylococcus aureus [33] = assay: Antibacterial activity against Staphylococcus aureus ATCC 29213 grown in CAMHB medium by broth microdilution method in presence of 95% mouse serum; assay type: functional; outline: as §6
# Staphylococcus aureus [34] = assay: Antibacterial activity against Staphylococcus aureus ATCC 29213 grown in CAMHB medium by broth microdilution method in presence of 95% dog serum; assay type: functional; outline: as §6
# Staphylococcus aureus [35] = assay: Antibacterial activity against Staphylococcus aureus ATCC 29213 grown in CAMHB medium by broth microdilution method in presence of 95% rat serum ultrafiltrate; assay type: functional; outline: as §6
# Staphylococcus aureus [36] = assay: Antibacterial activity against Staphylococcus aureus ATCC 29213 grown in CAMHB medium by broth microdilution method in presence of 95% human serum; assay type: functional; outline: as §6
# Staphylococcus aureus [37] = assay: Antibacterial activity against Staphylococcus aureus ATCC 29213 grown in CAMHB medium by broth microdilution method in presence of 95% rat serum; assay type: functional; outline: as §6
# Staphylococcus aureus [38] = assay: Antibacterial activity against Staphylococcus aureus ATCC 29213 grown in CAMHB medium by broth microdilution method in presence of 95% mouse serum ultrafiltrate; assay type: functional; outline: as §6
# Albumin, sequence (P02768 whole entry): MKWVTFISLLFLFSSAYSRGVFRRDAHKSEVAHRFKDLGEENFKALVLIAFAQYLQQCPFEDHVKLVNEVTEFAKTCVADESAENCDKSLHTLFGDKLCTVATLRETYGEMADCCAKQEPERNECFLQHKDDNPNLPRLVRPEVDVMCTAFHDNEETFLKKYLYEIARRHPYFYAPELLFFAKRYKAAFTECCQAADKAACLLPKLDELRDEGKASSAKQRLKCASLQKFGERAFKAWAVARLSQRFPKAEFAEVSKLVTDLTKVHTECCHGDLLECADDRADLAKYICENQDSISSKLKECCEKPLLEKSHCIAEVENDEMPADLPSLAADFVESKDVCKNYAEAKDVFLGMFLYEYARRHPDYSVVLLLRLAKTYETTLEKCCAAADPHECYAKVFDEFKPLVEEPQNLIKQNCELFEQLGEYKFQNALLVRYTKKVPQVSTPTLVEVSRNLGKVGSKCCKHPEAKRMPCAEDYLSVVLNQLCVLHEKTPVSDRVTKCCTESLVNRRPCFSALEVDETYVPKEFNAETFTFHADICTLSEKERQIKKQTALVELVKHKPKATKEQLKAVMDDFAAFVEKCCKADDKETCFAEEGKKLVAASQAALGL
compound,measurement,setting,value
CCCCCCCCCC(=O)N[C@@H](Cc1c[nH]c2ccccc12)C(=O)N[C@H](CC(N)=O)C(=O)N[C@@H](CC(=O)O)C(=O)N[C@@H]1C(=O)NCC(=O)N[C@@H](CCCN)C(=O)N[C@@H](CC(=O)O)C(=O)N[C@H](C)C(=O)N[C@@H](CC(=O)O)C(=O)NCC(=O)N[C@H](CO)C(=O)N[C@@H]([C@H](C)CC(=O)O)C(=O)N[C@@H](CC(=O)c2ccccc2N)C(=O)O[C@@H]1C,MIC,Staphylococcus aureus [1],0.638 µg/mL
same,Ratio,Staphylococcus aureus [2],5.8
same,fraction unbound,[3],0.24
same,fraction unbound,[4],0.344
same,MIC,Staphylococcus aureus [5],3 µg/mL
same,MIC,Staphylococcus aureus [6],0.975 µg/mL
same,MIC,Staphylococcus aureus [7],12.5 µg/mL
same,MIC,Staphylococcus aureus [8],1.56 µg/mL
same,fraction unbound,[9],0.255
same,Ratio,Staphylococcus aureus [10],2.9
same,MIC,Staphylococcus aureus [11],2.5 µg/mL
same,MIC,Staphylococcus aureus [12],0.538 µg/mL
same,Ratio,Staphylococcus aureus [13],4.2
same,Ratio,Staphylococcus aureus [14],3.9
same,fraction unbound,[15],0.171
same,MIC,Staphylococcus aureus [16],3 µg/mL
same,MIC,Staphylococcus aureus [17],0.513 µg/mL
CN[C@H](CC(C)C)C(=O)N[C@H]1C(=O)N[C@@H](CC(N)=O)C(=O)N[C@H]2C(=O)N[C@H]3C(=O)N[C@H](C(=O)N[C@H](C(=O)O)c4cc(O)cc(O)c4-c4cc3ccc4O)[C@H](O[C@H]3C[C@](C)(N)[C@@H](O)[C@H](C)O3)c3ccc(c(Cl)c3)Oc3cc2cc(c3O[C@@H]2O[C@H](CO)[C@@H](O)[C@H](O)[C@H]2O[C@H]2C[C@](C)(NCc3ccc(-c4ccc(Cl)cc4)cc3)[C@@H](O)[C@H](C)O2)Oc2ccc(cc2Cl)[C@H]1O [ORITAVANCIN],fraction unbound at 0.2 ug/ml,Albumin,0.21
same,MIC,Staphylococcus aureus [18],0.055 µg/mL
same,Ratio,Staphylococcus aureus [2],5.5
same,MIC,Staphylococcus aureus [19],0.313 µg/mL
same,MIC,Staphylococcus aureus [20],0.079 µg/mL
same,fraction unbound,[21],0.143
same,MIC,Staphylococcus aureus [22],0.538 µg/mL
same,Ratio,Staphylococcus aureus [10],5.7
same,Ratio,Staphylococcus aureus [13],6.8
same,Ratio,Staphylococcus aureus [14],7.8
same,MIC,Staphylococcus aureus [23],0.08 µg/mL
same,MIC,Staphylococcus aureus [24],0.475 µg/mL
same,fraction unbound,[25],< 0.2
same,MIC,Staphylococcus aureus [26],0.061 µg/mL
same,MIC,Staphylococcus aureus [27],0.14 µg/mL
same,fraction unbound,[28],0.125
same,MIC,Staphylococcus aureus [29],0.775 µg/mL
CO/N=C(\C(=O)N[C@@H]1C(=O)N2C(C(=O)O)=C(CSc3nc(=O)c(O)nn3C)CS[C@H]12)c1csc(N)n1 [CEFTRIAXONE],Ratio,Staphylococcus aureus [2],13.5
same,MIC,Staphylococcus aureus [30],3.5 µg/mL
same,MIC,Staphylococcus aureus [31],1.09 µg/mL
same,Protein binding,Serum,37.5%
same,MIC,Staphylococcus aureus [32],2.88 µg/mL
same,fraction unbound,[4],0.66
same,MIC,Staphylococcus aureus [33],6 µg/mL
same,MIC,Staphylococcus aureus [34],1.38 µg/mL
same,fraction unbound,[9],0.791
same,Ratio,Staphylococcus aureus [10],1.5
same,Ratio,Staphylococcus aureus [13],1.6
same,MIC,Staphylococcus aureus [35],3.88 µg/mL
same,Ratio,Staphylococcus aureus [14],1.3
same,MIC,Staphylococcus aureus [36],38.8 µg/mL
same,fraction unbound,[15],0.074
same,MIC,Staphylococcus aureus [37],5.88 µg/mL
same,MIC,Staphylococcus aureus [38],3.75 µg/mL
